Drawing on ChEMBL document CHEMBL1649422, “Synthesis and molecular modeling of novel tetrahydro-β-carboline derivatives with phosphodiesterase 5 inhibitory and anticancer properties” (J Med Chem, 2011), this text covers inhibition and IC50 for 22 compounds.

The structures appear in SMILES notation.

For assay [1], the target named is T1, cGMP-specific 3',5'-cyclic phosphodiesterase (Homo sapiens, UniProt O76074). The assay can be described thus: Inhibition of human recombinant PDE5 at 10 uM after 30 mins by fluorescence polarization assay.
Assay [2] concerns MDA-MB-231. The assay can be described thus: Growth inhibition of human MDA-MB-231 cells at 10 uM after 72 hrs by luminescence assay. In kind it is functional. Conditions: MDA-MB-231, 72 h.
Assay [3] concerns MDA-MB-231. Briefly: Growth inhibition of human MDA-MB-231 cells after 72 hrs by luminescence assay. The following applies: MDA-MB-231, 72 h. In kind it is functional, cell-based. In short, it runs like this: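 MDA-MB-231 cells grown in RPMI 1640 with 5% FBS, 2 mM glutamine and antibiotics at 37 °C, 5% CO2. Cells were harvested at 70–90% confluence, used only if viability >95%, and seeded at 5000 cells/well. Dosing followed 18–24 h later, with final DMSO 0.1%. Viability was read after 72 h by CellTiter-Glo luminescence. IC50 came from eight concentrations in quadruplicate, fitted to a four-parameter logistic.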

In assay [4] the target is T1, cGMP-specific 3',5'-cyclic phosphodiesterase. The assay can be described thus: Inhibition of human recombinant PDE5 after 30 mins by fluorescence polarization assay. In short, it runs like this:
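Recombinant human PDE5A at 12.5 units/mL was preincubated 30 min with compound or vehicle. Then 50 nM TAMRA-cGMP was added and the mix incubated 1.5 h at 30 °C. IMAP binding reagent was added for 30 min at 30 °C and fluorescence polarization read. IC50 came from a 10-concentration series in quadruplicate, fitted to a four-parameter logistic.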

In assay [5] the target is T2, Dual 3',5'-cyclic-AMP and -GMP phosphodiesterase 11A (Homo sapiens, UniProt Q9HCR9). The assay can be described thus: Inhibition of human recombinant PDE11A-mediated hydrolysis of cAMP after 30 mins by fluorescence polarization assay. In short, it runs like this:
(§1)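 Recombinant human enzyme levels were PDE3B 10 units/mL, PDE4B 400 units/mL and PDE11A 50 units/mL. Enzyme was preincubated with compound or vehicle for 30 min. Substrate was then added: 50 nM TAMRA-cGMP and/or 50 nM fluorescein-cAMP. Fluorescence polarization was read. IC50 came from a 10-concentration series in quadruplicate, fitted to a four-parameter logistic.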

For assay [6], the target named is 3',5'-cyclic-AMP phosphodiesterase 4B (Homo sapiens, UniProt Q07343). The assay can be described thus: Inhibition of human recombinant PDE4B-mediated hydrolysis of cAMP after 30 mins by fluorescence polarization assay. A digest of the protocol:
as §1

Assay [7] deals with T3, cGMP-inhibited 3',5'-cyclic phosphodiesterase 3B (Homo sapiens, UniProt Q13370). Briefly: Inhibition of human recombinant PDE3B-mediated hydrolysis of cAMP after 30 mins by fluorescence polarization assay. A digest of the protocol: (§2)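 Recombinant human enzyme levels were PDE3B 10 units/mL, PDE4B 400 units/mL and PDE11A 50 units/mL. Enzyme was preincubated with compound or vehicle for 30 min. Substrate was then added: 50 nM TAMRA-cGMP and/or 50 nM fluorescein-cAMP. Reactions ran 1.5 h at 30 °C, followed by IMAP binding reagent for 30 min at 30 °C. Fluorescence polarization was read. IC50 came from a 10-concentration series in quadruplicate, fitted to a four-parameter logistic.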

Assay [8] concerns the target T1, cGMP-specific 3',5'-cyclic phosphodiesterase. The assay can be described thus: Inhibition of human recombinant PDE5A-mediated hydrolysis of cGMP after 30 mins by fluorescence polarization assay.
Assay [9] concerns the target T3, cGMP-inhibited 3',5'-cyclic phosphodiesterase 3B. Briefly: Inhibition of human recombinant PDE3B-mediated hydrolysis of cGMP after 30 mins by fluorescence polarization assay. In short, it runs like this: as §2
Assay [10] addresses T2, Dual 3',5'-cyclic-AMP and -GMP phosphodiesterase 11A. Briefly: Inhibition of human recombinant PDE11A-mediated hydrolysis of cGMP after 30 mins by fluorescence polarization assay. A digest of the protocol:
as §1

T3 sequence (Q13370 whole entry): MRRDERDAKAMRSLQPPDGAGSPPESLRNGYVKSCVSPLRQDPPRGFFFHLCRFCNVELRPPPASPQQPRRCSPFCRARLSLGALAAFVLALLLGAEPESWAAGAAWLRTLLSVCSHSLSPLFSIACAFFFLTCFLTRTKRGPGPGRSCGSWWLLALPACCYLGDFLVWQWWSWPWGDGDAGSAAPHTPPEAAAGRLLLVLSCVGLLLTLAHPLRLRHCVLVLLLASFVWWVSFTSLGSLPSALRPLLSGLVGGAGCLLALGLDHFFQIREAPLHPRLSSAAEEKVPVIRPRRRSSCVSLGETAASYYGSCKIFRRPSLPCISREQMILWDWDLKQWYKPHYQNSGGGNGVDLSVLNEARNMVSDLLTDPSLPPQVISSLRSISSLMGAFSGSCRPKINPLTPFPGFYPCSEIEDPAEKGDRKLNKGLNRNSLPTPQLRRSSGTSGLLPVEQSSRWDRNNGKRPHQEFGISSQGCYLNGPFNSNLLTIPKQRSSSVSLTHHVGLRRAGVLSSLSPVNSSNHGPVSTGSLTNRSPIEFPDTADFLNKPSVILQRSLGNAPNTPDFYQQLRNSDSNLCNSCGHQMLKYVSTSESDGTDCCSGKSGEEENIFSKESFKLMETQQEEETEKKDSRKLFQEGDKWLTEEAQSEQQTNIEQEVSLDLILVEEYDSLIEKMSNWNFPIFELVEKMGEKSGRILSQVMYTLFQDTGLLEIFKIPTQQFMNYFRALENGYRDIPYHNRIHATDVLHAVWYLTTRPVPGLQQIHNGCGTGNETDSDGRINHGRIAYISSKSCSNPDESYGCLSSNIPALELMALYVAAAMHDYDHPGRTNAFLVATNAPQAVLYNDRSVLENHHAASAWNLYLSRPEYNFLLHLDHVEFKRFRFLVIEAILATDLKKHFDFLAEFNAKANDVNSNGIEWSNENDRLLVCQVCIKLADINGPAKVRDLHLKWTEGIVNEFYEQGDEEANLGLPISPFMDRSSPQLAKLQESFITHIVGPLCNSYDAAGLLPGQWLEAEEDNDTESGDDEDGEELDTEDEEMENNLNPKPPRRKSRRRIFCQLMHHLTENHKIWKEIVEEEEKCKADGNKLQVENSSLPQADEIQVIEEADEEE
Chain of 3',5'-cyclic-AMP phosphodiesterase 4B (Q07343 whole entry): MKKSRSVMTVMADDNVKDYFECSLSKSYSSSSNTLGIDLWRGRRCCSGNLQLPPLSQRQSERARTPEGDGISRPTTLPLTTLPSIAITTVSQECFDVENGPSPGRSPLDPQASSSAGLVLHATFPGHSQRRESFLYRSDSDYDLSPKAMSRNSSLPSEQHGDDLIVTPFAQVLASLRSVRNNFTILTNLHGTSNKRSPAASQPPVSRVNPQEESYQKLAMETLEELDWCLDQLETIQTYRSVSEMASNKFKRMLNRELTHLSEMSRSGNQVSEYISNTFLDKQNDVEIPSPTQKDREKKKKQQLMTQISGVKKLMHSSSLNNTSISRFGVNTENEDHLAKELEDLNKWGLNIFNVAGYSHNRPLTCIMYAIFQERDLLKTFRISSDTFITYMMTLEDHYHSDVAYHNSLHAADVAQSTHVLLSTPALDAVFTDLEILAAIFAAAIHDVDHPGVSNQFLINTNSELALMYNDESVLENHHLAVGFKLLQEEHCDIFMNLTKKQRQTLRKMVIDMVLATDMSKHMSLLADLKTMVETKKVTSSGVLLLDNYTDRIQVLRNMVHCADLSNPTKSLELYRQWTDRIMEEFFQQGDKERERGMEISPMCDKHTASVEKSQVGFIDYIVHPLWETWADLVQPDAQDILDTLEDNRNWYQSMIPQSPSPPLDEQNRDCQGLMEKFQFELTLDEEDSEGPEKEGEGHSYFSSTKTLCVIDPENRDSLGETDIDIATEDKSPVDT
T2 sequence (Q9HCR9 whole entry): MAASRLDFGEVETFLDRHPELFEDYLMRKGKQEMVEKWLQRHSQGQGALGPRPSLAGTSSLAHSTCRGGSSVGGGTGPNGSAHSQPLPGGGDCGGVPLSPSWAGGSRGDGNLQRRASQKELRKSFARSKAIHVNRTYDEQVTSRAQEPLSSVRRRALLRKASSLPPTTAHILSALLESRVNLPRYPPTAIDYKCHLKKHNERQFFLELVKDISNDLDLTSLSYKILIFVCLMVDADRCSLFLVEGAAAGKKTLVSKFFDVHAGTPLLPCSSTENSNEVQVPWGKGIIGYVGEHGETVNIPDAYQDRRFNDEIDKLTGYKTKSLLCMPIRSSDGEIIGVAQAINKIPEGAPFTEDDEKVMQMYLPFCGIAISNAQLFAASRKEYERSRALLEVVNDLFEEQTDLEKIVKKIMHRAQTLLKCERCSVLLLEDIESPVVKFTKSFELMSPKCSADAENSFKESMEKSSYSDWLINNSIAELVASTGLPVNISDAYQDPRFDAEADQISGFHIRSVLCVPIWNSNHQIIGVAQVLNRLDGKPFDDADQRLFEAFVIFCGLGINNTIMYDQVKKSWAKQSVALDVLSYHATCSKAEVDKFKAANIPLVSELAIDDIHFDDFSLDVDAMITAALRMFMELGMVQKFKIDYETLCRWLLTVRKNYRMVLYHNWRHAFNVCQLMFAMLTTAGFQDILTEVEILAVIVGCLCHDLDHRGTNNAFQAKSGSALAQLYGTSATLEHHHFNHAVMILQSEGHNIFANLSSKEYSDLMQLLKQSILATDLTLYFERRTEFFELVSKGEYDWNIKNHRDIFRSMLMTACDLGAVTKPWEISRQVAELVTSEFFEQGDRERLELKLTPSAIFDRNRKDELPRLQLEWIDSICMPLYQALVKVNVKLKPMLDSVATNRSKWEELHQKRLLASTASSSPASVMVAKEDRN

Take `COC(=O)[C@H]1Cc2c([nH]c3ccccc23)[C@H](c2ccc(Cl)cc2Cl)N1`: in [1], the inhibition is 40%. Further, the inhibition at 10 µM in the assay with MDA-MB-231 [2] came out at 78%. The IC50 in the assay on MDA-MB-231 [3] stood at 6.73 µM.
As for `CCN1CC(=O)N2[C@@H](c3ccc(Cl)cc3Cl)c3[nH]c4ccccc4c3C[C@@H]2C1=O`, the inhibition in [1] stood at 90%. The inhibition at 10 µM in the assay on MDA-MB-231 [2] was 66%. The figures for the IC50 (in assay [4]; in the assay with MDA-MB-231 [3]) were 0.26 µM and 1.54 µM, respectively.
The corresponding values for `CC(C)(C)N1C(=O)[C@H]2Cc3c([nH]c4ccccc34)[C@@H](c3ccc(Cl)c(Cl)c3)N2C1=O` are 82%, 99%, 1.87 µM and 3.25 µM.
Regarding `COC(=O)[C@H]1Cc2c([nH]c3ccccc23)[C@@H](c2ccc(Cl)cc2Cl)N1C(=O)CCl`, in [1], the inhibition came out at 66%. Further, the figures for the IC50 (in [4]; with MDA-MB-231 [3]) were 2.3 µM and 0.56 µM, respectively.
The corresponding values for `CC(C)(C)N1CC(=O)N2[C@@H](c3ccc(Cl)cc3Cl)c3[nH]c4ccccc4c3C[C@H]2C1=O` are 78%, 1.35 µM and 2.59 µM.
As to `CCCCN1CC(=O)N2[C@@H](c3ccc(Cl)cc3Cl)c3[nH]c4ccccc4c3C[C@H]2C1=O`, the inhibition in [1] amounted to 78%. In addition, the inhibition at 10 µM with MDA-MB-231 [2] stood at 82%. The values for the IC50 (in assay [4]; in the assay on MDA-MB-231 [3]) were 4.46 µM and 3.28 µM, respectively.
The corresponding values for `CC(C)(C)N1C(=O)[C@@H]2Cc3c([nH]c4ccccc34)[C@@H](c3ccc(Cl)cc3Cl)N2C1=O` are 95%, 69%, 0.07 µM and 1.26 µM.
Turning to `CC(C)(C)N1C(=O)[C@@H]2Cc3c([nH]c4ccccc34)[C@H](c3ccc(Cl)c(Cl)c3)N2C1=O`, in assay [1], the inhibition came out at 80%. The compound further came in with an inhibition at 10 µM with MDA-MB-231 [2] of 70%. The IC50 in assay [4] turned out to be 2.31 µM; in the assay with MDA-MB-231 [3], 1.43 µM.
In the case of `CCN1C(=O)[C@@H]2Cc3c([nH]c4ccccc34)[C@H](c3ccc(Cl)c(Cl)c3)N2C1=O`, the IC50 in [4] is 8.75 µM; in the assay on MDA-MB-231 [3] it was 4.78 µM.
With `CN1CC(=O)N2[C@@H](c3ccc(Cl)cc3Cl)c3[nH]c4ccccc4c3C[C@@H]2C1=O`, the inhibition in assay [1] came to 90%. The inhibition at 10 µM in the assay with MDA-MB-231 [2] stood at 65%. Also, the IC50 was 1.2 µM in assay [4] and 3.26 µM in the assay on MDA-MB-231 [3].
In the case of `CCN1CC(=O)N2[C@H](c3ccc(Cl)cc3Cl)c3[nH]c4ccccc4c3C[C@@H]2C1=O`, the IC50 in assay [5] was 0.104 µM; in [6] it was over 50 µM; in assay [7], over 50 µM; in [8], 0.002 µM; in [9], over 50 µM; in assay [10] it was 0.011 µM. Also, the IC50 in [4] stood at 0.002 µM. Further, in assay [1], the inhibition was 91%. This compound registered an inhibition at 10 µM in the assay with MDA-MB-231 [2] of 30%.
In the case of `CCCCN1CC(=O)N2[C@@H](c3ccc(Cl)cc3Cl)c3[nH]c4ccccc4c3C[C@@H]2C1=O`, the inhibition in [1] is 69%. This compound registered an inhibition at 10 µM with MDA-MB-231 [2] of 65%. For the same compound, the IC50 in assay [4] was determined as 1.11 µM; in the assay with MDA-MB-231 [3] it was 1.2 µM.
The corresponding values for `CC(C)(C)N1C(=O)[C@H]2Cc3c([nH]c4ccccc34)[C@@H](c3ccc(Cl)cc3Cl)N2C1=O` are 80%, 68%, 0.59 µM and 2.26 µM.
For the compound `CN1CC(=O)N2[C@H](c3ccc4c(c3)OCO4)c3[nH]c4ccccc4c3C[C@@H]2C1=O`, the IC50 in assay [7] and in assay [9] was over 50 µM throughout.
With `CN1CC(=O)N2[C@@H](c3ccc(Cl)cc3Cl)c3[nH]c4ccccc4c3C[C@H]2C1=O`, in assay [1], the inhibition turned out to be 82%. In the assay with MDA-MB-231 [2], this compound showed an inhibition at 10 µM of 70%. Further, the IC50 in [4] was 0.85 µM; in the assay on MDA-MB-231 [3], 7.1 µM.
As to `CC(C)(C)N1C(=O)[C@H]2Cc3c([nH]c4ccccc34)[C@H](c3ccc(Cl)cc3Cl)N2C1=O`, the inhibition in assay [1] was found to be 73%. In addition, in the assay on MDA-MB-231 [2], the inhibition at 10 µM worked out at 65%. Besides, the IC50 in assay [4] was found to be 1.48 µM; with MDA-MB-231 [3], 0.64 µM.
In the case of `COC(=O)[C@@H]1Cc2c([nH]c3ccccc23)[C@@H](c2ccc(Cl)cc2Cl)N1C(=O)CCl`, in [1], the inhibition turned out to be 38%. In the assay on MDA-MB-231 [2], 10 µM produced 98% inhibition. The IC50 in the assay on MDA-MB-231 [3] amounted to 1.24 µM.
The corresponding values for `COC(=O)[C@@H]1Cc2c([nH]c3ccccc23)[C@H](c2ccc(Cl)c(Cl)c2)N1` are 18%, 62% and 6.98 µM.
`CCN1C(=O)[C@@H]2Cc3c([nH]c4ccccc34)[C@@H](c3ccc(Cl)cc3Cl)N2C1=O`: the IC50 in [5] is 13 µM; in [6], 3.6 µM; in assay [7], over 50 µM; in assay [8] it was 0.007 µM; in [9], over 50 µM; in assay [10], 1.5 µM. The half-inhibitory concentration (IC50) was 0.007 µM in assay [4] and 5.37 µM in the assay on MDA-MB-231 [3]. In addition, in [1], the inhibition is 95%. The compound also had an inhibition at 10 µM in the assay on MDA-MB-231 [2] of 68%.
Regarding `COC(=O)[C@H]1Cc2c([nH]c3ccccc23)[C@H](c2ccc(Cl)c(Cl)c2)N1`, the inhibition in assay [1] was 50%. The same compound showed an inhibition at 10 µM in the assay on MDA-MB-231 [2] of 100%. Also, the IC50 with MDA-MB-231 [3] stood at 4.62 µM.
As for `CCN1C(=O)[C@H]2Cc3c([nH]c4ccccc34)[C@@H](c3ccc(Cl)cc3Cl)N2C1=O`, the IC50 in assay [5] was 2 µM; in assay [6], 34 µM; in assay [7], over 50 µM; in [8], 0.01 µM; in [9], over 50 µM; in [10], 0.31 µM. Moreover, the IC50 in assay [4] was 0.01 µM. Also, the inhibition in [1] was 95%. The compound further showed an inhibition at 10 µM in the assay with MDA-MB-231 [2] of 39%.
Turning to `CC(C)(C)N1CC(=O)N2[C@@H](c3ccc(Cl)cc3Cl)c3[nH]c4ccccc4c3C[C@@H]2C1=O`, the IC50 in [4] came to 1.26 µM; in the assay on MDA-MB-231 [3], 2.92 µM.
